Source: ChEMBL document CHEMBL4184143 (J Med Chem, 2017)

What was measured:
[1] = Half life in CD1 mouse liver microsomes at 1 uM by LC/MS method; format: ADME, microsome
[2] = target: T1, Bromodomain-containing protein 4 (Homo sapiens, UniProt O60885); assay: Binding affinity to human partial length BRD4 bromodomain 2 long isoform (K333 to E460 residues) expressed in bacterial expression system by BROMOscan assay
[3] = target: T2, Bromodomain-containing protein 8 (Homo sapiens, UniProt Q9H0E9); assay: Binding affinity to human partial length BRD8 bromodomain 1 (S700 to F854 residues) expressed in mammalian expression system by BROMOscan assay
T2 sequence (Q9H0E9 whole entry, the tested form may be a part): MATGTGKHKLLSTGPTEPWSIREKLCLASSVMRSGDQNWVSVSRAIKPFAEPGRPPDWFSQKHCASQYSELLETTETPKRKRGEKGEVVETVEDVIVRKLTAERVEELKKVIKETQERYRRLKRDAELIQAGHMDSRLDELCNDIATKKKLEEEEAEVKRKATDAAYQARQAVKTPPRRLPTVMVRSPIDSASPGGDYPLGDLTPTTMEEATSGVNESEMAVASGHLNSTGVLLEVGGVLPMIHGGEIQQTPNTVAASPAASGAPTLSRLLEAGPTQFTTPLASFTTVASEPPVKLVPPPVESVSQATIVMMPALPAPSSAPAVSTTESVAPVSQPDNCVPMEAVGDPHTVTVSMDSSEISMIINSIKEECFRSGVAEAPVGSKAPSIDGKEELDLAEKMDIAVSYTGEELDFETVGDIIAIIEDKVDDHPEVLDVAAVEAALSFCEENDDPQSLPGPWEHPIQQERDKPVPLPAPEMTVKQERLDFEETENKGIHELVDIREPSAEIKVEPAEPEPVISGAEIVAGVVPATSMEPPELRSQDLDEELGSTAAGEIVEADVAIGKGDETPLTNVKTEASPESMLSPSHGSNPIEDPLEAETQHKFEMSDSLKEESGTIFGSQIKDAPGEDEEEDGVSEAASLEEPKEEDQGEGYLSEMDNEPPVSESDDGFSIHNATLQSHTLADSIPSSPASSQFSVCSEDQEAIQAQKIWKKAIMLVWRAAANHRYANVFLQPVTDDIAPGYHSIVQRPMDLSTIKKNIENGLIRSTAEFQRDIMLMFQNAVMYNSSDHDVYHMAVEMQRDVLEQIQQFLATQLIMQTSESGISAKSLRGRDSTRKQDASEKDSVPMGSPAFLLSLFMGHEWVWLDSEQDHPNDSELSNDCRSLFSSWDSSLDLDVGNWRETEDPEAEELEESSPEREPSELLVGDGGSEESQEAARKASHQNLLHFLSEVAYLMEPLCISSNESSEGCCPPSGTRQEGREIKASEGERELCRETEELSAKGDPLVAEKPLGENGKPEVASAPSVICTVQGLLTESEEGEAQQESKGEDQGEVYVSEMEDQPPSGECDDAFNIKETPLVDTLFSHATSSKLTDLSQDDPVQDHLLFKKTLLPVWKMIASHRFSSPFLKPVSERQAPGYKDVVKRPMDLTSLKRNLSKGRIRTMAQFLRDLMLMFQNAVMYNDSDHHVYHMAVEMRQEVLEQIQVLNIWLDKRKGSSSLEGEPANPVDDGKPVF

[4] = target: Histone acetyltransferase KAT2A (Homo sapiens, UniProt Q92830); assay: Binding affinity to human partial length GCN5L2 (E726 to K837 residues) expressed in bacterial expression system by BROMOscan assay
Histone acetyltransferase KAT2A, sequence (Q92830 whole entry, the tested form may be a part): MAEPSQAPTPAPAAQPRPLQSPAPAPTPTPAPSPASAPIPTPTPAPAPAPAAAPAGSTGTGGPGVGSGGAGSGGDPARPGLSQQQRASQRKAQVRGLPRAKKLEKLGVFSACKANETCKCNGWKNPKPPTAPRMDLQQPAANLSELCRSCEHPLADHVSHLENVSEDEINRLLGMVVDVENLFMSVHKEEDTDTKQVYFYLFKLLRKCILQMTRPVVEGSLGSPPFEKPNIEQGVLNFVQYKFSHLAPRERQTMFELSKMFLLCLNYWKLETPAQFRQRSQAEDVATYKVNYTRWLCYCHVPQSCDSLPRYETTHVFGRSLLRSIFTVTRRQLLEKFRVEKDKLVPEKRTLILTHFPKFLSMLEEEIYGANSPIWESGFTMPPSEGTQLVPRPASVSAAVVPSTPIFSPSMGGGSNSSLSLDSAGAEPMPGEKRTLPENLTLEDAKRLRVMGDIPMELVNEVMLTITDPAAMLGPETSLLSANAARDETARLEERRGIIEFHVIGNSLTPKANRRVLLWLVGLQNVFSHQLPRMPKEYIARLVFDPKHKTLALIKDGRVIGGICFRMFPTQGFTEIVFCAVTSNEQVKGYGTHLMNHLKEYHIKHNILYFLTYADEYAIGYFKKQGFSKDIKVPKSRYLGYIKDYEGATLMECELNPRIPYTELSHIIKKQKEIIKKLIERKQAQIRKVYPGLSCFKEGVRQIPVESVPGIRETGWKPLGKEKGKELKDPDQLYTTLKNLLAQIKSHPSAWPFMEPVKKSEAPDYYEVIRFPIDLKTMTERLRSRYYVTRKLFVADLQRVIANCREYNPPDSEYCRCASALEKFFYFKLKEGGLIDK

[5] = target: Bromodomain-containing protein 7 (Homo sapiens, UniProt Q9NPI1); assay: Binding affinity to human partial length BRD7 (L125 to R254 residues) expressed in […] expression system by BROMOscan assay
Bromodomain-containing protein 7, sequence (Q9NPI1 whole entry, the tested form may be a part): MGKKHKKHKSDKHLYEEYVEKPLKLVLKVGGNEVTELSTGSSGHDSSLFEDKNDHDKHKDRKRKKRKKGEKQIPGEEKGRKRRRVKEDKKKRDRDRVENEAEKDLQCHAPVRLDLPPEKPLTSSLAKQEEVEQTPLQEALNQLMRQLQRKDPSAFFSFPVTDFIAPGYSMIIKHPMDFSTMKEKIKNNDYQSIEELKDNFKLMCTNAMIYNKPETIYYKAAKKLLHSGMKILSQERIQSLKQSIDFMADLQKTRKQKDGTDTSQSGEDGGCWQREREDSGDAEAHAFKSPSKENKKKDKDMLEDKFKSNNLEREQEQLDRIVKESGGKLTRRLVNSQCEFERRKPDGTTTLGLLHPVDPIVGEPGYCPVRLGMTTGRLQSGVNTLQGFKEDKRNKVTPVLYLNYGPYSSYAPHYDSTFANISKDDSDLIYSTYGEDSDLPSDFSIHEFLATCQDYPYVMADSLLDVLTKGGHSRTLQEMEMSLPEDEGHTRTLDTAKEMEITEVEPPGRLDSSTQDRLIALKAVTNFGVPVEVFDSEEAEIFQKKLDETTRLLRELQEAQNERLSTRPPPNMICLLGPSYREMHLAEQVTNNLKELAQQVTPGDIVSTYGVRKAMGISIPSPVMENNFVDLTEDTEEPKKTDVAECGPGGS

Mus musculus [6] = assay: Clearance in SCID mouse at 5 mg/kg, iv by LC/MS method; format: ADME, organism-based; settings: in vivo
[7] = target: SWI/SNF-related matrix-associated actin-dependent regulator of chromatin subfamily A member 4 (Homo sapiens, UniProt P51532); assay: Binding affinity to human partial length SMARCA4 (A1448 to S1575 residues) expressed in bacterial expression system by BROMOscan assay
MV4-11 [8] = assay: Inhibition of BET bromodomain in human MV4-11 cells assessed as upregulation of p21 protein level after 24 hrs by Western blot method; format: cell-based
Procedure, shortened: (§1)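 MV4;11 cells were exposed to compound for 24 h and lysed in RIPA buffer with protease inhibitors. Lysates were separated on 4–20% SDS-PAGE, blotted to PVDF and probed for PARP, cleaved PARP and p21, with β-actin as loading control.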

HCC1143 = assay: Cytotoxicity against human HCC1143 cells assessed as cell growth inhibition after 4 days by WST-8 assay; format: functional, cell-based; settings: HCC1143, 96 h
Procedure, shortened: (§2)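 Breast cancer cells were seeded at 3,000 cells/well, treated with serially diluted compound in medium and cultured for 4 days. Growth was read by WST-8 (10% v/v final, 1–3 h) at 450 nm. Readings were normalized to DMSO-treated cells, and IC50 was obtained by nonlinear regression.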

Mus musculus [9] = assay: Toxicity in SCID mouse implanted with human MV-411 cells assessed as weight loss at 50 mg/kg, po qd measured 2 to 3 times weekly during treatment and weekly post dose; format: organism-based; settings: in vivo
Procedure, shortened: (§3)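 At ~100 mm3, mice were randomized to treatment or vehicle control. Tumors were measured by electronic calipers. Animals were checked daily for signs of toxicity and weighed 2–3 times weekly on treatment, then at least weekly afterwards.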

[10] = target: T3, Bromodomain testis-specific protein (Homo sapiens, UniProt Q58F21); assay: Binding affinity to human partial length BRDT bromodomain 1 isoform b (N21 to E137 residues) expressed in bacterial expression system by BROMOscan assay
[11] = Cmax in Sprague-Dawley rat at 25 mg/kg, po by LC/MS method; format: ADME, organism-based; set-up: dose 25 mg/kg, route oral; settings: in vivo
Procedure, shortened: (§4)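 Sprague Dawley rats were dosed iv at 5 mg/kg or orally at 25 mg/kg, with compound dissolved in 20% (v/v) PCP/70% (v/v) PBS vehicle. Blood was drawn by catheter at 0, 5, 15, 30 min and 1, 2, 4, 6, 8, 24 h and spun to plasma, which was stored at −80 °C. Plasma drug was quantified by a validated LC–MS/MS method, and parameters were derived noncompartmentally.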

[12] = target: Bromodomain-containing protein 1 (Homo sapiens, UniProt O95696); assay: Binding affinity to human partial length BRD1 (E556 to A688 residues) expressed in bacterial expression system by BROMOscan assay
Bromodomain-containing protein 1, sequence (O95696 whole entry, the tested form may be a part): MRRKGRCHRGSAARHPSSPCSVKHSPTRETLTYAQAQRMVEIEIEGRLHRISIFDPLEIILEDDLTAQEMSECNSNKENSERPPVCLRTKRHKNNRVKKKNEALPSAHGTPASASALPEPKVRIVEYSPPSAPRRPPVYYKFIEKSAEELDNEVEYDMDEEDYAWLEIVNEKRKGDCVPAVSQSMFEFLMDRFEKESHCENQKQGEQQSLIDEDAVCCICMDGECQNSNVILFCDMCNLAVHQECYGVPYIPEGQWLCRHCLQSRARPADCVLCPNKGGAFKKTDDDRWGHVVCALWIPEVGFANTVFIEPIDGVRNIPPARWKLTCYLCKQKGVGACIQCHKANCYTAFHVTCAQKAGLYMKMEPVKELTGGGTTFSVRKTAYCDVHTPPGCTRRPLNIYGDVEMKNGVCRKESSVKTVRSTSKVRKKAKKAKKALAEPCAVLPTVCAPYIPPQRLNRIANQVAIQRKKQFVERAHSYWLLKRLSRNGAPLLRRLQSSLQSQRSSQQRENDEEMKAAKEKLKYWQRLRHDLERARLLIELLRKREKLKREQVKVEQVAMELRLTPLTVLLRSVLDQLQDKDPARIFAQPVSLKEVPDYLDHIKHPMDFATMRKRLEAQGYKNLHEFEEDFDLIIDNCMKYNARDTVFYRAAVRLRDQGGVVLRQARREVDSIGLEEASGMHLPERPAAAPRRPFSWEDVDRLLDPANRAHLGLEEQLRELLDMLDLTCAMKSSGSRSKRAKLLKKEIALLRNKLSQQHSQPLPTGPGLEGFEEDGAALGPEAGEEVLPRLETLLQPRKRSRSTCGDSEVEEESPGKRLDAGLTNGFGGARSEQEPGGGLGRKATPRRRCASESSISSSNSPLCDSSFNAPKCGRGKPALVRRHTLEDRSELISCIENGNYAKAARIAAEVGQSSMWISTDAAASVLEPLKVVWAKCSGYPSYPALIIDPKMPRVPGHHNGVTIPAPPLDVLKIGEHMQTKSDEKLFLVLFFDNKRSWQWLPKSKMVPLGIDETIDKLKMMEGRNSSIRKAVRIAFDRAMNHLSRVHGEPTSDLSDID

MV4-11 [13] = assay: Induction of apoptosis in human MV4-11 cells assessed as upregulation of cleaved PARP protein level after 24 hrs by Western blot method; format: functional, cell-based; procedure, shortened: as §1
[14] = AUC (0 to t) in SCID mouse at 25 mg/kg, po by LC/MS method; format: ADME, organism-based; settings: in vivo
Procedure, shortened: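 Mouse plasma samples were stored at −80 °C. Drug levels were quantified by a validated LC–MS/MS method, and pharmacokinetic parameters were calculated by noncompartmental analysis.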

Mus musculus [15] = assay: Half life in SCID mouse at 5 mg/kg, iv by LC/MS method; format: ADME, organism-based; settings: in vivo
[16] = Oral bioavailability in SCID mouse at 25 mg/kg by LC/MS method; format: ADME, organism-based; settings: in vivo
[17] = target: Bromodomain-containing protein 3 (Homo sapiens, UniProt Q15059); assay: Binding affinity to human partial length BRD3 bromodomain 2 (G306 to P416 residues) expressed in bacterial expression system by BROMOscan assay
Bromodomain-containing protein 3, sequence (Q15059 whole entry, the tested form may be a part): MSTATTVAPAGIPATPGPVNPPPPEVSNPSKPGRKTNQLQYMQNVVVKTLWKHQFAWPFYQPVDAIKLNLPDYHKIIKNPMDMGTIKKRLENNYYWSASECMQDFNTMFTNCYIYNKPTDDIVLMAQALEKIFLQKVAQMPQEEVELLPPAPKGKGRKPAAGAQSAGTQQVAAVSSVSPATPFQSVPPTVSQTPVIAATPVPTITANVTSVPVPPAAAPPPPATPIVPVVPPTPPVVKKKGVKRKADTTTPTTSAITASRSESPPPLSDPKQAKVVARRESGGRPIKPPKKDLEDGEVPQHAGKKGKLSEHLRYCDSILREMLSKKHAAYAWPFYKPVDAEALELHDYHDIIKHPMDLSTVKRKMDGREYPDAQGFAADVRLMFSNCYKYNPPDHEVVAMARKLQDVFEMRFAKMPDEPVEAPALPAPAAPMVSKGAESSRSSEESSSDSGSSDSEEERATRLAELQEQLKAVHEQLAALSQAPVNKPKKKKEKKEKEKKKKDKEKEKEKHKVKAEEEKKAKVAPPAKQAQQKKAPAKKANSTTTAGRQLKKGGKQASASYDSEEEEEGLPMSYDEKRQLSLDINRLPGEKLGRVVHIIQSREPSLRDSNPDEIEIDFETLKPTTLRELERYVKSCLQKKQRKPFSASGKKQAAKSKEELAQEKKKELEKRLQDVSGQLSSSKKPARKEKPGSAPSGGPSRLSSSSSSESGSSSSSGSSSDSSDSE

[18] = Oral bioavailability in Sprague-Dawley rat at 25 mg/kg by LC/MS method; format: ADME, organism-based; settings: in vivo
SUM-159-PT = assay: Cytotoxicity against human SUM159PT cells assessed as cell growth inhibition after 4 days by WST-8 assay; format: functional, cell-based; settings: 96 h; procedure, shortened: as §2
[19] = target: Histone acetyltransferase KAT2B (Homo sapiens, UniProt Q92831); assay: Binding affinity to human partial length PCAF (G715 to D831 residues) expressed in bacterial expression system by BROMOscan assay
[20] = target: T3, Bromodomain testis-specific protein; assay: Binding affinity to human partial length BRDT bromodomain 2 isoform b (K250 to E382 residues) expressed in bacterial expression system by BROMOscan assay
Mus musculus [21] = assay: Toxicity in SCID mouse implanted with human MV4-11 cells at 50 mg/kg, po qd measured 2 to 3 times weekly during treatment and once weekly post dose; format: organism-based; settings: in vivo; procedure, shortened: as §3
[22] = target: T1, Bromodomain-containing protein 4; assay: Inhibition of FAM-labeled ZBA248 binding to recombinant human N-terminal His6-tagged BRD4 bromodomain 1 (44 to 168 residues) expressed in Rosetta2 DE3 cells after 30 mins by Flourescence polarization assay; format: biochemical
[23] = target: Bromodomain-containing protein 2 (Homo sapiens, UniProt P25440); assay: Binding affinity to human partial length BRD2 bromodomain 1 long isoform (72 to 205 residues) expressed in bacterial expression system by BROMOscan assay
[24] = Half life in Sprague-Dawley rat at 5 mg/kg, iv by LC/MS method; format: ADME, organism-based; settings: in vivo
[25] = target: T1, Bromodomain-containing protein 4; assay: Inhibition of FAM-labeled ZBA248 binding to recombinant human N-terminal His6-tagged BRD4 bromodomain 2 (333 to 460 residues) expressed in Rosetta2 DE3 cells after 30 mins by Flourescence polarization assay; format: biochemical
[26] = target: T2, Bromodomain-containing protein 8; assay: Binding affinity to human partial length BRD8 bromodomain 2 (D1095 to F1235 residues) expressed in mammalian expression system by BROMOscan assay
[27] = Half life in Sprague-Dawley rat at 25 mg/kg, po by LC/MS method; format: ADME, organism-based; settings: in vivo; procedure, shortened: as §4
[28] = target: T3, Bromodomain testis-specific protein; assay: Binding affinity to human partial length BRDT bromodomain 1/2 isoform b (K250 to E382 residues) expressed in bacterial expression system by BROMOscan assay
[29] = target: T1, Bromodomain-containing protein 4; assay: Binding affinity to recombinant human BRD4 bromodomain 1 (44 to 168 residues) by BROMOscan assay

Q: For `COc1cc2c(cc1-c1c(C)noc1C)[nH]c1nc(C)nc(-c3ccnc4ccccc34)c12`, which t1/2 [1] is on record?
A: > 1 h

Q: What about the Kd [2] of the same compound?
A: 2 nM

Q: What about the Kd [3] of the same compound?
A: > 4000 nM

Q: What about the Kd [4] of the same compound?
A: > 4000 nM

Q: And the Kd [5]?
A: > 4000 nM

Q: And the CL (Mus musculus [6])?
A: 22.7 mL/min/kg

Q: What about the Kd [7] of the same compound?
A: > 4000 nM

Q: What about the inhibition (MV4-11 [8]) of the same compound?
A: Dose-dependent effect

Q: What about the IC50 (HCC1143) of the same compound?
A: > 2000 nM

Q: And the Activity (Mus musculus [9])?
A: Non-Toxic

Q: What about the Kd [10] of the same compound?
A: 15 nM

Q: What about the Cmax [11] of the same compound?
A: 7330 ng/mL

Q: And the Kd [12]?
A: > 4000 nM

Q: What about the Activity (MV4-11 [13]) of the same compound?
A: Dose-dependent effect

Q: And the AUC(0-t) [14]?
A: 9140 ng·h/mL

Q: And the t1/2 (Mus musculus [15])?
A: 0.5 h

Q: And the bioavailability [16]?
A: 50%

Q: What about the Kd [17] of the same compound?
A: 0.69 nM

Q: And the bioavailability [18]?
A: 93%

Q: What about the IC50 (SUM-159-PT) of the same compound?
A: > 2000 nM

Q: What about the Kd [19] of the same compound?
A: > 4000 nM

Q: What about the Kd [20] of the same compound?
A: 5.5 nM

Q: What about the Activity (Mus musculus [21]) of the same compound?
A: Non-Toxic

Q: What about the IC50 [22] of the same compound?
A: 28.2 nM

Q: And the Ki [22]?
A: 8.2 nM

Q: What about the Kd [23] of the same compound?
A: 4.5 nM

Q: What about the half-life [24] of the same compound?
A: 2.4 h

Q: What about the IC50 [25] of the same compound?
A: 7.2 nM

Q: And the Ki [25]?
A: 1.4 nM

Q: What about the Kd [26] of the same compound?
A: > 4000 nM

Q: What about the half-life [27] of the same compound?
A: 2.9 h

Q: And the Kd [28]?
A: 9.7 nM

Q: What about the Kd [29] of the same compound?
A: 8.4 nM
